Assay results reported in ChEMBL document CHEMBL1154734, “Small-sized human immunodeficiency virus type-1 protease inhibitors containing allophenylnorstatine to explore the S2' pocket” (J Med Chem, 2009).
Converted amounts (≈) assume the structure as drawn.

How the values were obtained:
Protease = Protease (Human immunodeficiency virus 1, UniProt Q9YQ12); test: Inhibition of HIV1 recombinant protease after 15 mins by fluorescence assay
[1] = target: Protease (Human immunodeficiency virus 1) (UniProt Q9YQ12); test: Inhibition of HIV1 recombinant protease at 50 nM after 15 mins by fluorescence assay
In short: (§1)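 Recombinant HIV-1 protease was assayed in MES–NaOH pH 5.5 with DTT, EDTA and NaCl, with inhibitor at 50 nM final (500 nM DMSO stock). The substrate was H-Lys-Ala-Arg-Val-Tyr-Phe(p-NO2)-Glu-Ala-Nle-NH2, and the reaction ran 15 min at 37 °C. It was stopped with 1 N HCl. The N-terminal fragment was quantified by RP-HPLC with fluorescence at ex 275/em 305 nm.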

[2] = target: Protease (Human immunodeficiency virus 1) (UniProt Q9YQ12); test: Inhibition of HIV1 recombinant protease at 1 nM after 3 hrs by fluorescence assay
[3] = tested on: Human immunodeficiency virus 1; test: Antiviral activity against HIV1 pNL4-3 infected in human MT4 cells assessed as inhibition of virus-induced cytopathic effect after 5 days by MTT assay; format: functional, organism-based; conditions: Human immunodeficiency virus 1, pNL4-3, MT4, 120 h
In short: (§2)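 HIV-1 (IIIB or pNL4-3) inoculated into MT-4 cells. Cultures were treated with an equal volume of a 1% DMSO solution of compound at several concentrations plus 10% fetal bovine serum, then incubated 5 days at 37 °C in CO2, in triplicate. After MTT, optical density gave the percent cytopathic effect reduction. EC50 was fitted to a median-effect equation.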

[4] = tested on: Human immunodeficiency virus 1; test: Antiviral activity against HIV1 pNL4-3 infected in human MT4 cells assessed as inhibition of virus-induced cytopathic effect after 5 days by MTT assay in absence of human serum; format: functional, organism-based; conditions: Human immunodeficiency virus 1, pNL4-3, MT4, 120 h; in short: as §2
[5] = tested on: Human immunodeficiency virus 1; test: Antiviral activity against HIV1 pNL4-3 infected in human MT4 cells assessed as inhibition of virus-induced cytopathic effect after 5 days by MTT assay in presence of 50% human serum; format: functional, organism-based; conditions: Human immunodeficiency virus 1, pNL4-3, MT4, 120 h
In short: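 MT-4 cells were infected with wild-type HIV-1 (IIIB or pNL4-3) in the presence of 50% human serum. Compound was added at several concentrations from a 1% DMSO solution, and cells were incubated 5 days at 37 °C in triplicate. Cytopathic effect reduction was read by MTT optical density, and EC50 was derived from a median-effect equation fit.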

[6] = tested on: Human immunodeficiency virus 1; test: Ratio of EC50 for HIV1 pNL4-3 infected in human MT4 cells in presence of 50% human serum to EC50 for HIV1 pNL4-3 infected in human MT4 cells in absence of human serum; format: functional
In short: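 HIV-1 pNL4-3 was inoculated into MT-4 cells, then test compound was added at several concentrations in 1% DMSO with 10% FBS. Cultures were incubated 5 days at 37 °C in CO2, in triplicate, and the cytopathic effect was read by MTT optical density. EC50 was fitted to a median-effect equation with and without 50% human serum. The serum binding effect is their ratio.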

[7] = Aqueous solubility in 0.1% TFA after 30 mins by RP-HPLC analysis; format: physicochemical; conditions: 0.1% TFA in water
[8] = tested on: Human immunodeficiency virus 1; test: Antiviral activity against HIV1 3B infected in human MT4 cells assessed as inhibition of virus-induced cytopathic effect after 5 days by MTT assay; format: functional, organism-based; conditions: Human immunodeficiency virus 1, 3B, MT4, 120 h; in short: as §2
[9] = tested on: Human immunodeficiency virus; test: Inhibition of recombinant HIV protease at 50 nM after 15 mins by fluorescence assay; in short: as §1
[10] = tested on: Human immunodeficiency virus 1; test: Antiviral activity against indinavir-resistant HIV1 harboring L10R/M46I/L63P/V82T/I84V mutant protease infected in human MT4 cells assessed as inhibition of virus-induced cytopathic effect after 5 days by MTT assay; format: functional, organism-based; conditions: Human immunodeficiency virus 1, MT4, 120 h
In short: (§3)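 MT-4 cells inoculated with HIV-1 wild-type pNL4-3 or indinavir-resistant IND-R, then given an equal volume of compound in 1% DMSO at several concentrations with 10% fetal bovine serum. Incubated 5 days at 37 °C in CO2, in triplicate. MTT read-out by optical density gave percent cytopathic-effect reduction; EC50 was fitted to a median-effect equation.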

[11] = tested on: Human immunodeficiency virus 1; test: Fold resistance, ratio of EC50 for indinavir-resistant HIV1 harboring L10R/M46I/L63P/V82T/I84V mutant protease infected in human MT4 cells to EC50 for HIV1 pNL4-3 infected in human MT4 cells; format: functional; in short: as §3

Protease, sequence (Q9YQ12 whole entry): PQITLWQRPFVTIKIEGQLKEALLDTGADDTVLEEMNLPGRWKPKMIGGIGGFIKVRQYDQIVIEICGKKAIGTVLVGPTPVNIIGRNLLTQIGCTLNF
Protease (Human immunodeficiency virus 1), sequence (Q9YQ12 as listed by the source): as the sequence (Q9YQ12 whole entry) above

SMILES	Ki (Protease)	inhibition [1]	solubility at 0.5 h [7]	inhibition [9]	inhibition [2]	EC50 [3]	EC50 [4]	EC50 [5]	Ratio EC50 [6]	EC50 [8]	EC50 [10]	Ratio EC50 [11]
C=C(C)CNC(=O)[C@H]1N(C(=O)[C@@H](O)[C@H](Cc2ccccc2)NC(=O)COc2c(C)cc(N)cc2C)CSC1(C)C	–	98%	8480 µg/mL (≈ 14.9 mM)	–	43%	–	10 nM	82 nM	8.2	–	–	–
Cc1ccccc1CNC(=O)[C@H]1N(C(=O)[C@@H](O)[C@H](Cc2ccccc2)NC(=O)c2cccc(O)c2C)CSC1(C)C	0.031 nM	99%	–	–	72%	60 nM	–	–	–	33 nM	100 nM	1.7
Cc1c(O)cccc1CNC(=O)[C@H]1N(C(=O)[C@@H](O)[C@H](Cc2ccccc2)NC(=O)c2cccc(O)c2C)CSC1(C)C	–	95%	–	–	41%	162 nM	–	–	–	120 nM	155 nM	1

The next lines start with results.

Ki (Protease)	inhibition [1]	solubility at 0.5 h [7]	inhibition [9]	SMILES	inhibition [2]	EC50 [3]	EC50 [4]	EC50 [5]	Ratio EC50 [6]	EC50 [8]	EC50 [10]	Ratio EC50 [11]
0.0024 nM	99%	–	–	Cc1cccc(C)c1CNC(=O)[C@H]1N(C(=O)[C@@H](O)[C@H](Cc2ccccc2)NC(=O)c2cccc(O)c2C)CSC1(C)C	82%	–	–	–	–	–	–	–
0.19 nM	98%	–	–	C=C(C)CNC(=O)[C@H]1N(C(=O)[C@@H](O)[C@H](Cc2ccccc2)NC(=O)c2cccc(O)c2C)CSC1(C)C	–	17 nM	–	–	–	–	–	–
–	–	–	82%	Cc1c(O)cccc1C(=O)N[C@@H](Cc1ccccc1)[C@H](O)C(=O)N1CSC(C)(C)[C@H]1C(=O)NC(C)(C)c1ccccc1	–	–	–	–	–	123 nM	–	–
